Biological target: wild type XIAP‐BIR1 (Homo sapiens, UniProt P98170)
Assay: MicroScale Thermophoresis
Type: binding
Summary of the method: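 Human XIAP-BIR1 domain (wild type, or R62S, D71A, R82S or V86E point mutant made by site-directed mutagenesis), expressed from pET28b and purified. Lysines were covalently dye-labelled, and protein was held at 100 nM. Test compound was added as a two-fold series, final 30 nM–1.0 mM or 300 nM–10 mM. Assay at 24 °C in 50 mM Tris-HCl pH 8, 200 mM NaCl, 10 % glycerol, 10 mM DTT, 0.05 % Tween20, with 20 % LED and medium MST power. Kd was fitted from unbound/bound response values.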

wild type XIAP‐BIR1, sequence (P98170 10-99 limits assumed): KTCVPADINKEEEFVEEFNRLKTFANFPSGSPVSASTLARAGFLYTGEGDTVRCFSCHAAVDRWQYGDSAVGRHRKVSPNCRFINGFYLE

Cc1ccc(C(=O)Nc2ccc(S(=O)(=O)O)c3cc(S(=O)(=O)O)cc(S(=O)(=O)O)c23)cc1NC(=O)c1cccc(NC(=O)Nc2cccc(C(=O)Nc3cc(C(=O)Nc4ccc(S(=O)(=O)O)c5cc(S(=O)(=O)O)cc(S(=O)(=O)O)c45)ccc3C)c2)c1 [Suramin]
Kd: 612 ± 109 µM
